Screening results as filed in PubChem BioAssay.
Sampled rows, rich in hits. Any-hit rate of the full collection: about 2.4%.
Cneo AK release = Cryptococcus neoformans cell lysis inducers, primary screen, AK release luminescence, single concentration. C. neoformans lysis, adenylate kinase release luminescence, 4 h; normalised: neutral wells 0, clomiphene wells 100. AID 651654, 2012. 360,000 compounds, 0.2% hits. lysis activity, % at 15 µM;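 active = mean lysis activity across replicates of at least 80%, whatever share of replicates individually reach that level; inactive = mean lysis activity below 80%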
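Material: C. neoformans cells; Schedule: 4 h static compound exposure, 37 °C, read 1 h post-reagent; Measured by: adenylate kinase release luminescence; Read-out: signal increase indicating cell lysis; Controls: Clomiphene as positive lysis control.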
dFosB act = activators of delta FosB homodimer, primary screen, biochemical, fluorescence polarization, TAMRA-CDK5 oligo, single point; activation, % at 25 µM; 340,000 compounds, 0.99% hits; AID 493131, 2011; purified delta FosB; percent of positive-control signal above neutral wells;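 active = mean activation above about 17%, with every replicate also reaching it, limit read from the data, passing the limit was not always enough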
INS-1E GSIS act = GLuc luminescence reporter in INS-1E cells, primary screen for activators of glucose-dependent secretion of insulin. 370,000 compounds, 0.61% hits. INS-1E GLuc reporter insulin secretion, 2-3 h. activation, % at 16.6 µM;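 active = lowest replicate activation of at least 40%, so every replicate reaches that level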;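 note: 0% = median of neutral control wells and 100% = median of IBMX positive control wells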
Env fusion inh = inhibitors of HIV-1 Env-driven cell-cell fusion, primary screen, HeLa-JRFL effector, CEM21 target cells, luciferase | 360,000 compounds, 1.1% hits | inhibition, % at 12.3 µM;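 active = mean replicate inhibition score of at least 50 and every replicate individually at or above 50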;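 note: 0% = plate neutral controls and 100% = maraviroc near 300 nM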
Rtt109 HAT inh = inhibitors of C. albicans Rtt109/Vps75 HAT, primary screen, biochemical, ThioGlo CoA-SH fluorescence, plate reader. purified Rtt109/Vps75, 4 h. 330,000 compounds, 0.16% hits. inhibition, % at 34.9 µM. Histone acetyltransferase RTT109 (Candida albicans (strain SC5314 / ATCC MYA-2876)), …;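 active = inhibition of at least 50% in every replicate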
Target sequence (Q5AAJ8 whole entry, looked up): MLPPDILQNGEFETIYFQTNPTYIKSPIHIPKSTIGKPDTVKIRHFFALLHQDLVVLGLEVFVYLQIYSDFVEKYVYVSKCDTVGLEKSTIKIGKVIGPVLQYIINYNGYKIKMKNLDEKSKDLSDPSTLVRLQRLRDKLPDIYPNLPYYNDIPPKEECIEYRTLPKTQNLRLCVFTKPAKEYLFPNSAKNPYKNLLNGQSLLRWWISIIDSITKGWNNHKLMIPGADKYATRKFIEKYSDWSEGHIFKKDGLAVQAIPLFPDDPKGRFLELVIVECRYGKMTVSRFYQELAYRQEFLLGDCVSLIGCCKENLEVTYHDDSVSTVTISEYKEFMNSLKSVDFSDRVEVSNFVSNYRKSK
miR122 inh = miR-122 Renilla sensor signal increase in Huh7, primary screen, miR-122 inhibitor project, cell-based, single point, plate reader | Huh7 miR-122 Renilla luciferase sensor, 48 h; neutral wells = 0, positive control = 100 | activation (reporter increase), % at 12.5 µM | 340,000 compounds, 0.3% hits | AID 602342, 2012;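 active = mean replicate activation score at least 90 and every replicate individually at or above 90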;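 note: higher luciferase means less miR-122 activity so hits act as miR-122 inhibitors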
* = called active by the depositor; ? = inconclusive; . = not tested or not shown; ! = a repeat was not active; [ ] = remark or other dose.

SMILES	Cneo AK release	dFosB act	INS-1E GSIS act	Env fusion inh	Rtt109 HAT inh	miR122 inh
Cc1ccc2c(Cl)c(C)c(N3CCCCC3)nc2n1	.	-3	53*	-33	3	.
CCOc1ccc(C(=O)OCC(=O)Nc2cc(C)on2)cc1OCC	0	1	62*	-26	-1	-2
O=C(C[C@@H]1CC[C@H]2[C@@H](COC[C@H](O)CN2Cc2cccc(C(F)(F)F)c2)O1)NCc1ccc(Cl)cc1	4	.	-23	68*[16.7 µM]	.	-2[16.7 µM]
CC(=O)Oc1ccccc1Cn1c(C)c(C(=O)NCc2cccc(Cl)c2)sc1=O	0	.	-28	59*	.	.
CCNC(=O)[C@@H]1[C@@H](CO)[C@@H]2Cn3c(ccc(C4=CCCC4)c3=O)[C@H]1N2C(=O)CC	1	.	6	.	.	5[16.7 µM]
COc1ccccc1NC(=O)N1CC[C@@H]2[C@H]1c1cc(-c3ccc(F)cc3)ccc1N(C)[C@@H]2CO	-1	.	20	.	.	0[16.7 µM]
CCCNC(=O)N(C)C[C@@H]1Oc2ncc(C#CC3CCCCC3)cc2C(=O)N([C@H](C)CO)C[C@@H]1C	106*	.	-13	-4[16.7 µM]	.	48[16.7 µM]
O=C(Nc1cc(F)ccc1F)N[C@H]1CC[C@H](CCn2cc(C3CCCC3)nn2)O[C@H]1CO	.	.	-15	.	.	.
COc1ccc(CC(N)c2csc(NC(=O)Nc3ccccc3Oc3ccccc3)n2)cc1 (stereo not given)	0	.	11	100*	.	-5
COc1ccccc1CC(=O)N1CCN(c2cccc(C(F)(F)F)c2)CC1	2	-8	.	66*	13	.
CN(Cc1ccccc1)c1ncnc2[nH]ncc12	0	-8	40*	.	-10	4
CC(C)c1ccc(S(=O)(=O)N2CCC(C(=O)NCc3ccco3)CC2)cc1	-4	-11	-1	56*	2	-2
CCC(=O)N1C[C@H](C)[C@H](OC)CN(C)C(=O)c2cc(NC(=O)NC3CCCC3)ccc2OC[C@@H]1C	.	.	6	.	.	.
CCCCNC(=O)C[C@H]1C[C@@]2(C(=O)OC)C(=C[C@H](C(C)(C)C)O[C@@H]2C)N(CCC2=CCCCC2)C1=O	.	.	.	72*	.	.
CC(=O)Nc1cccc(NC(=O)c2cc(-c3cccnc3)nc3ccc(Br)cc23)c1	4	-17	-2	.	11	-1
O=S(=O)(Nc1ccc(Cl)cc1)c1ccc2c(c1)CCO2	2	2	-43	16	-21	123*
COc1cc(O)c(C(CCN2CCCCC2)c2ccc(N(C)C)cc2)c(OC)c1 (stereo not given)	3	-10	11	57*	-2	4
CCN(C[C@H]1[C@H](c2ccccc2)[C@@H](CO)N1C(C)=O)C(=O)c1cccc(F)c1	-1	.	2	.	.	-12[16.7 µM]
Cc1ccc(OCC(=O)NC(=S)Nc2cccc(NC(=O)c3ccccc3)c2)cc1	0	4	49*	15	16	5
CN(C)c1cc[n+](CC(=O)c2ccc(-c3ccccc3)cc2)cc1	.	8	-42	64*	9	.
CCCCCCCn1c2c(c(=N)c3c1CCC3)CCCC2	.	-6	.	72*	24	.
COc1ccc2cc3[n+](cc2c1O)CCc1cc2c(cc1-3)OCO2	.	.	4	3	.	.
S=C(NCc1ccccc1)N1CCCCC1	.	-8	-9	26	.	.
CCC(=O)N(C)C[C@@H]1Oc2cc(-c3cccc(F)c3)ccc2S(=O)(=O)N([C@@H](C)CO)C[C@H]1C	-5	.	-4	7[16.7 µM]	.	12[16.7 µM]
CCO[C@@H]1OC(C(=O)Nc2ccccc2)=C[C@H](c2coc3ccccc3c2=O)[C@H]1CCCO	102*!	-8	.	-6[16.7 µM]	-9	1
SMILES	Cneo AK release	dFosB act	INS-1E GSIS act	Env fusion inh	Rtt109 HAT inh	miR122 inh
C[C@H]1CN([C@@H](C)CO)C(=O)c2cccc(NC(=O)Nc3ccc(C(F)(F)F)cc3)c2O[C@@H]1CN(C)Cc1ccc(C(F)(F)F)cc1	2	.	-4	?	.	44[16.7 µM]
COc1cc(SC#N)ccc1N=Cc1c(C)[nH]n(-c2ccc(Cl)cc2)c1=O	.	-5	.	.	-1	-1
CCC(=O)N1[C@H](CO)[C@H](c2ccccc2)[C@@H]1CN(CC)C(=O)c1ccccc1	-1	.	6	.	.	-36[16.7 µM]
Cc1cccc(NS(=O)(=O)c2ccc(-c3ccc(=O)[nH]n3)o2)c1	0	-3	13	-1	-11	7
CC(C)(C)[C@H](N)C(=O)N[C@H]1CCC2C3CC=C4C[C@@H](O)CC[C@]4(C)C3CC[C@@]21C (stereo not given in full)	.	-26	202*	-42	2	-4
CC(C)OCCCNc1ncnc2c1[nH]c1ccccc12	4	-8	-25	78*	-2	11
Cc1cc(C)cc(-n2ncc3c2CCCC3NC(=O)c2cc(C)n(C)n2)c1 (stereo not given)	-3	-16	-13	6	9	0
O=C(Nc1ccc2c(c1)OCO2)N[C@@H]1CC[C@H](CCNC(=O)C2CCOCC2)O[C@H]1CO	0	.	17	-2[16.7 µM]	.	.
Cc1ccc(NC(=O)CN2C(=O)N/C(=C/c3ccc(N4CCOCC4)cc3)C2=O)cc1	.	-2	22	-8	3	.
COc1cccc(C#Cc2ccc3c(c2)[C@H]2[C@H](CCN2C(C)=O)[C@H](CO)N3)c1	.	.	13	.	.	.
NC(=O)c1c(NC(=O)c2cccs2)sc2c1CCCCCC2	-2	?	21	.	-2	-7
CC(C)C[C@@]12C(=O)N(c3cccc(Cl)c3)C(=O)N1[C@H](c1ccc(Cl)cc1)[C@@H]1C(=O)N(C3CCCCC3)C(=O)[C@@H]12	3	-5	15	67*	-7	.
C[C@@H]1CCCCO[C@H](CN(C)C(=O)Nc2ccc3c(c2)OCO3)[C@H](C)CN([C@H](C)CO)C(=O)c2cc(NS(=O)(=O)c3cn(C)cn3)ccc2O1	2	.	-2	-3[16.7 µM]	.	-12[16.7 µM]
O=C(C[C@@H]1CC[C@@H](NC(=O)c2cccc(F)c2)[C@H](CO)O1)NCCN1CCCC1	21	.	9	-15[16.7 µM]	.	-6[16.7 µM]
COc1ccc(-c2cn(C[C@@H](Cc3ccccc3)NC(=O)Nc3ccccc3)nn2)cc1OC	-3	.	.	-3[16.7 µM]	.	.
